Bioassay records deposited in PubChem BioAssay by Broad Institute.
An excerpt weighted towards active compounds, which were near 0.61% of everything screened.
F508del corr – CFTR F508del correction in bronchial cells | 350,000 tested, 0.36% active | AID 720511 | CFBE cells, YFP halide quenching; stimulated with forskolin plus potentiator P3; % fluorescence drop versus neutral controls | activity (quench increase), % at 7.58 µM;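 active means mean added fluorescence quench of at least 8% versus neutral control, with both replicates also reaching 8%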;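 further: cells transiently co-express mutant CFTR-F508del with the halide-sensitive YFP; corrector assay measuring rescue of mutant channel to the surface after 24 h compound exposure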
Xi reactivation – reactivates the inactive X chromosome in mouse fibroblasts. 360,000 tested, 0.055% active. XiGFP mouse fibroblasts, % GFP-positive cells imaging, 3 d; cells co-treated with 5-aza-dC sensitizer; scaled so ellipticine positive control = 100%. activation, % at 7.58 µM;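 active means mean normalized replicate activation at least 10% and every replicate at or above 10%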;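 further: 0% = median of on-plate neutral control wells and 100% = ellipticine 6 µM median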
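System: XiGFP fibroblasts, SV40-immortalized. Medium: DMEM plus 5-aza-dC sensitizer. Doses: single point. Timing: 3 d treatment, 15 min room-temperature fixation. Control set: ellipticine 6 µM.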
E-sel inducer – induces E-selectin expression in human endothelial cells. P16581. HUVEC E-selectin immunofluorescence imaging; normalized: neutral wells 0, TNF-alpha wells 100. activation, % at 7.58 µM. 260,000 tested, 0.37% active;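 active means mean E-selectin-positive cell signal at least 10% of the positive control, reached in at least 60% of replicates, without over 20% cell loss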
Target sequence (P16581 whole entry, looked up): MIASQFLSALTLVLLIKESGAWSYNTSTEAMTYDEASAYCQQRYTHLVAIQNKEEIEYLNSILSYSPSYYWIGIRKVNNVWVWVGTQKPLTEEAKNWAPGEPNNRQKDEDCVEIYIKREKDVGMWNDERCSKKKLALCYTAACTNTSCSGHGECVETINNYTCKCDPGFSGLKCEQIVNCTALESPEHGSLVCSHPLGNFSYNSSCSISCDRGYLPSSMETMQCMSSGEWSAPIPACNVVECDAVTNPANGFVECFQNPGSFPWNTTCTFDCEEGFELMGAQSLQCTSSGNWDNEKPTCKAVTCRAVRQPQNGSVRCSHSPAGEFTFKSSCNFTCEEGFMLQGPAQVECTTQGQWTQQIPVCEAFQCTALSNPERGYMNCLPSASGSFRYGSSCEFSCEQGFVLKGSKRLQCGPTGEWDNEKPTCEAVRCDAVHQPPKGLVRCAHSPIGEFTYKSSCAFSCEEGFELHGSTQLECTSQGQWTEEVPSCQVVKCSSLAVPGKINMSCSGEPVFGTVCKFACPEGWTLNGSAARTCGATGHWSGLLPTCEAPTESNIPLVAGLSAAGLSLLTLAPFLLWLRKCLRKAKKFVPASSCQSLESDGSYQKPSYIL
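Test system: HUVEC; input: 3,000 HUVEC/well; measured by: immunofluorescence imaging; read-out: % PE-positive cells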
Starred values were filed as active, the others as inactive; x = not tested or not shown.

SMILES	F508del corr	Xi reactivation	E-sel inducer
C[C@H]1CN([C@@H](C)CO)C(=O)c2cc(NC(=O)CCN3CCOCC3)ccc2O[C@H]1CN(C)Cc1ccc(C(F)(F)F)cc1	-3	-1	4
CC[n+]1ccccc1/C=C/c1ccc(N(C)C)cc1	3	0	x
Cc1c(C#N)c(NC(=O)CCl)n(Cc2ccccc2)c1C	0	0	x
C[C@H]1CN([C@@H](C)CO)C(=O)c2cc(NC(=O)CCN3CCOCC3)ccc2O[C@@H]1CN(C)Cc1ccncc1	1	0	362*
CCCCCC[n+]1ccccc1/C=C/c1ccc(N(C)C)cc1	1	16*	0
C[C@H](CO)N1C[C@H](C)[C@H](CN(C)C(=O)Cc2cccnc2)Oc2ncc(-c3cccnc3)cc2C1=O	0	0	1
CC(=O)Nc1ccc2sc(C)nc2c1	0	0	1
COc1cc(C2CC(=O)N(c3ccc(C)cc3)C(=O)C2)cc(OC)c1OC	10*	1	x
Cc1c(C#N)c(NC(=O)CCl)n(Cc2ccc(F)cc2)c1C	-3	0	42*
O=C1C(SCCO)=C(SCCO)C(=O)c2ccccc21	10*	88*	10
COC(=O)Cc1c(O)ccn(Cc2ccc(Cl)c(Cl)c2)c1=O	14*	0	0
O=C(COC(=O)CCC1CCCC1)Nc1ccccc1Br	-5	1	1
CC(C)(C=O)C1=CC(=O)c2ccccc2C1=O	x	18*	0
CC(C)CC#Cc1cnc2c(c1)C(=O)N([C@@H](C)CO)C[C@H](C)[C@@H](CN(C)S(=O)(=O)c1cccs1)O2	0	0	0
O=C(Cc1ccncc1)N[C@@H]1CC[C@@H](CCn2cc(-c3ccccc3F)nn2)O[C@@H]1CO	-3	0	0
COC(=O)Cc1c(O)ccn(Cc2ccc(OC)c(OC)c2)c1=O	1	0	1
COc1ccccc1-c1ccc2n(c1=O)C[C@@H]1[C@@H](CO)[C@H](C(=O)N3CCCCC3)N(C)[C@H]21	x	0	0
C[C@@H]1CN([C@@H](C)CO)C(=O)c2cc(-c3cncnc3)cnc2O[C@@H]1CN(C)C(=O)Cc1ccccn1	-1	1	1
C[C@H](CO)N1C[C@H](C)[C@H](CN(C)C(=O)Nc2ccc(C(F)(F)F)cc2)Oc2ccc(NC(=O)Nc3ccccc3)cc2CC1=O	-1	-1	1
Nc1sc(-c2ccccc2)cc1-c1n[nH]c(=S)n1C1CCCCC1	13*	0	1
C[C@H](CO)N1C[C@H](C)[C@@H](CN(C)Cc2ccncc2)Oc2ccc(NC(=O)CCN3CCOCC3)cc2C1=O	-1	0	2
C[C@@H]1CN([C@H](C)CO)C(=O)c2cc(NC(=O)CCN3CCOCC3)ccc2O[C@@H]1CN(C)Cc1ccc(C(F)(F)F)cc1	-3	-1	178*
CC(=O)Nc1ccc2cc3ccc(NC(C)=O)cc3nc2c1	10.0*	0	0
COCCCn1c(=O)/c(=C\c2ccccc2OC(F)F)s/c1=C(/C#N)C(N)=O	-1	0	38*
NC1=NC(=O)C(=Cc2ccccc2)S1	1	0	0
SMILES	F508del corr	Xi reactivation	E-sel inducer
C[C@@H]1CN([C@H](C)CO)S(=O)(=O)c2ccc(C3=CCCC3)cc2O[C@H]1CN(C)C(=O)CN(C)C	0	-1	0
CN1C(=O)c2cc(NC(=O)C3CCCCC3)ccc2OC[C@H]2O[C@H](CC(=O)NCc3ccccc3F)CC[C@H]21	3	0	0
CC(=O)N(C)C[C@@H]1Oc2ncc(-c3ccc(F)cc3)cc2C(=O)N([C@@H](C)CO)C[C@@H]1C	-1	0	0
CO[C@@H]1CN(C)C(=O)c2cc(NS(=O)(=O)c3ccc(Cl)cc3)ccc2OC[C@@H](C)NC[C@@H]1C	-3	0	0
CC[n+]1c(/C=C/c2ccc(N(C)C)cc2)ccc2ccccc21	x	0	x
S=C(NCc1ccco1)N1CCC(c2nc3ccccc3o2)CC1	0	0	60*
COc1ccc(N2C(=O)CC(c3cc(OC)c(OC)c(OC)c3)CC2=O)cc1	2	0	x
CC1=C(SCc2ccccc2)C(=O)c2ccccc2C1=O	-2	0	-1
COCC(=O)Nc1ccc2c(c1)OC[C@@H](C)N(Cc1ccncc1)C[C@@H](C)[C@H](OC)CN(C)C2=O	0	0	0
CC(C)(C)c1ccc2c(c1)C(=O)c1ccccc1C2=O	x	0	x
COc1cccc(NC(=O)N[C@H]2C=C[C@@H](CC(=O)NCc3ccccn3)O[C@H]2CO)c1	3	0	1
NC1=NC(=O)/C(=C/c2cccc(F)c2)S1	-3	0	54*
C[C@@H]1CN([C@H](C)CO)C(=O)c2cc(NC(=O)CCN3CCOCC3)ccc2O[C@@H]1CN(C)Cc1ccncc1	-3	0	36*
C[C@@H]1CCCCO[C@@H](CN(C)C(=O)Nc2cccc3ccccc23)[C@@H](C)CN([C@@H](C)CO)C(=O)c2cc(NC(=O)c3ccccc3)ccc2O1	-1	0	x
O=C(C[C@H]1CC[C@@H]2[C@H](COC[C@@H](O)CN2C(=O)Nc2ccc(F)cc2)O1)NC1Cc2ccccc2C1	-4	0	0
O=C(O)c1ccc(Sc2ccccn2)c([N+](=O)[O-])c1	3	0	x
O=C(C[C@@H]1CC[C@@H](NC(=O)Nc2ccc(F)cc2)[C@H](CO)O1)NCc1cccc(F)c1	-1	0	0
CC(C)NC(=O)N[C@@H]1CC[C@H](CCNS(=O)(=O)c2ccc(Cl)cc2)O[C@H]1CO	-3	-1	0
C[C@H](CO)N1C[C@H](C)[C@H](CN(C)Cc2ccncc2)Oc2ccc(NC(=O)CCN3CCOCC3)cc2C1=O	0	0	-7
O=C(CC(F)(F)F)N1C[C@@H]2[C@H](c3ccccc31)[C@H](CO)N2C(=O)Cc1cccnc1	2	0	0
Cc1ccc(NC(=O)COC(=O)CCC2CCCC2)c(Br)c1	9.4*	1	1
CCc1cccc2cc3c(N)c(C(=O)Nc4ccc(S(=O)(=O)N5CCCC5)cc4)sc3nc12	x	89*	-1
COc1ccc(-n2c(-c3cc(-c4ccccc4)sc3N)n[nH]c2=S)cc1	4	0	0
COc1cccc(CC(=O)Nc2ccc(S(=O)(=O)N3CCCCC3)cc2)c1	2	0	0
Cc1cccc(NC(=O)CCc2nc3sc4c(c3c(=O)[nH]2)CCCC4)c1	-6	0	x
SMILES	F508del corr	Xi reactivation	E-sel inducer
CC[n+]1ccc(/C=C/c2ccc(N(C)C)cc2)c2ccccc21	-7	0	115*
CCc1cccc(NC(=O)CCc2nc3sc4c(c3c(=O)[nH]2)CCCC4)c1	-1	0	84*
N#Cc1cc(Sc2ccccn2)c([N+](=O)[O-])cc1C#N	13*	0	3
Cc1cccc(NC(=S)N2CCC(c3nc4ccccc4o3)CC2)c1C	2	x	x
C[C@H](CO)N1C[C@H](C)[C@@H](CN(C)Cc2ccc(C(=O)O)cc2)Oc2c(NC(=O)Nc3ccc(F)cc3)cccc2C1=O	-2	0	0
C[C@H](CO)N1C[C@H](C)[C@@H](CN(C)C(=O)C2CCCCC2)Oc2ncc(Br)cc2C1=O	-2	0	0
